# Screens from PubChem.
# CHO parental Ca – ATP-evoked calcium signal inhibitors, parental CHO, primary screen, counter-screen for OX1R antagonist project, cell-based, fluorescence, Fluo-8 calcium dye; inhibition, % at 5.6 µM; parental CHO-K1, ATP-induced calcium, Fluo-8 fluorescence; 330,000 tested, 0.63% active;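 active = inhibition above that plate's mean sample inhibition plus 3 SD, cut at about 26% in these data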
#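 Material – parental CHO cells · Reagent – ATP stimulus · Compound – single nominal dose of 5.6 µM per compound · Detection – Fluo-8 fluorescence · Read-out basis – percent inhibition of calcium signal · Controls – ATP-challenged DMSO wells low, unchallenged DMSO wells high · Repeats – no replicates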
# M1 ag parental – counter-screen for M1 agonists: effect in parental CHO-K1 cells | Fluo-8 calcium fluorescence; scaled to maximal ATP response, vehicle zero | activation, % at 3 µM | 360,000 tested, 0.48% active; in the data active = activation above about 15%;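 note: untransfected CHO-K1 host cells lacking M1 receptor as counterscreen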
# CHO-K1 Ca antag – counter-screen for M1 antagonists: effect in parental CHO-K1 cells | 360,000 tested, 0.6% active | ATP-induced calcium, Fluo-8 fluorescence | inhibition, % at 3 µM | AID 602250;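 active = inhibition above a per-plate cutoff, the plate's mean sample inhibition plus 3 SD, cut at about 24% in these data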
# OX1R antag-1 – antagonists of human orexin 1 receptor (OX1R). Orexin/Hypocretin receptor type 1 (Homo sapiens), O43613. inhibition, % at 6.6 µM. OX1R-expressing cells, FRET antagonist read-out. 330,000 tested, 1.8% active; in the data active = inhibition mostly above about 38%, no sharp cut-off; inactive = mostly below about 40%
# Target sequence (O43613 whole entry, looked up): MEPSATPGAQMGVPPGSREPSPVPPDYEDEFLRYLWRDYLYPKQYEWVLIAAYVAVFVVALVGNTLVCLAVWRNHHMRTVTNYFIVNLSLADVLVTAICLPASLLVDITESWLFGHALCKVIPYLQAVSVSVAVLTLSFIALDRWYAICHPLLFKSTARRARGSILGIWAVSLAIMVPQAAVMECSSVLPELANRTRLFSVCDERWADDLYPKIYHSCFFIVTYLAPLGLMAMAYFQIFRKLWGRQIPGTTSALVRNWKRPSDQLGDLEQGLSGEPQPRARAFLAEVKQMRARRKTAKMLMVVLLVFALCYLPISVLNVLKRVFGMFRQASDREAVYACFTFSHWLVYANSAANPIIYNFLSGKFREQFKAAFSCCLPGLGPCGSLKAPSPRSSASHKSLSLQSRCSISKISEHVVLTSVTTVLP
# CHO-K1 Ca PAM – nonselective calcium activators in parental CHO-K1 cells, primary screen, counter-screen for M1 PAM project, cell-based, Fluo-8 calcium fluorescence, full deck, 1536-well | ATP EC20; 0% at ATP EC20, 100% at ATP max | activation, % at 3 µM | 360,000 tested, 0.02% active;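 active = activation above the run cutoff, the mean activation of all test compounds plus 3 SD, cut at about 40% in these data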;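 note: peak over basal fluorescence ratio in a 140 s read after ATP addition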
# OX1R antag-2 – OX1R (HCRTR1) antagonists, primary screen, fluorescence, CHO/OX1R cells, Fluo-8 calcium, orexin A; Orexin/Hypocretin receptor type 1 (Homo sapiens), O43613; Fluo-8 calcium fluorescence; inhibition, % at 5 µM; 330,000 tested, 0.43% active; AID 434989, 2010;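 active = inhibition above its plate's threshold, mean inhibition of all tested compounds on the plate plus 3 SD, cut at about 37% in these data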
# Hits are given with their value; 0 = inactive; - = not tested or not shown. Sampled rows, rich in hits. Any-hit rate of the full collection: about 2.9%.
SMILES,CHO parental Ca,M1 ag parental,CHO-K1 Ca antag,OX1R antag-1,CHO-K1 Ca PAM,OX1R antag-2
Cc1c(NC(=O)c2ccc(N(C)S(C)(=O)=O)cc2)c(=O)n(-c2ccccc2)n1C,0,0,0,0,0,0
Cc1cc(C(=O)NCC(=O)OCC(=O)NCCc2ccccc2)ccc1[N+](=O)[O-],0,0,53,0,0,0
O=C(NC(c1cccnc1)C(F)(F)F)c1cc(COc2ccc3c(c2)CCCC3)on1 (stereo unspecified),41.6,0,27.2,0,0,0
Nc1c(C(=O)Nc2nccs2)sc2nc(-c3cccs3)cc(C(F)(F)F)c12,42,27,38,0,0,47
Cc1c(C(=O)NN)[nH]c2ccc([N+](=O)[O-])cc12,0,26,0,0,0,0
c1ccc2c(c1)[nH]c1nc3nncn3nc12,0,0,0,53,0,0
Cc1onc(-c2c(Cl)cccc2Cl)c1C(=O)N1CCOCC1,0,0,0,0,0,0
c1ccc2c(c1)oc1c(Nc3ccc4c(c3)OCCO4)ncnc12,0,0,0,71.8,0,0
NNC(=O)CCc1nc2ccc(O)cc2[nH]1,0,0,0,0,0,0
O=c1cc(CSc2nnc(-c3cccs3)n2Cc2ccccc2)nc2sc3ccccc3n12,52,0,0,0,0,0
NC1=NC(=O)/C(=C/c2cn(CCC(=O)O)nc2-c2ccc(Cl)cc2)S1,0,0,0,0,0,0
CC(C)(C)NC(=O)C(c1ccc(F)cc1)N(CCc1ccccc1)C(=O)c1ccn[nH]1 (stereo unspecified),0,15,0,0,0,0
Cc1ccsc1C1C2=C(CC(C)(C)CC2=O)Nc2ncnn21 (stereo unspecified),0,0,0,0,0,0
Cc1cc(O)c(-c2cc(O)c(C)cc2O)cc1O,0,0,0,0,0,0
COc1cccc(/C=N/Nc2nnc3c(n2)[nH]c2ccccc23)c1OC,0,0,0,45.4,0,0
COc1cc2c(C(=O)N3CCOCC3)c(CSc3ccccc3)n(C)c2cc1Br,0,0,0,56.5,0,0
O=C(CCNC(=O)C1CCN(S(=O)(=O)c2ccccc2)CC1)NCc1ccc(Cl)c(Cl)c1,0,0,0,0,0,0
O=C(NCc1ccccc1)/C(=C\c1ccccc1)NC(=O)c1ccco1,0,0,0,0,0,0
Cc1ccc2c(CSc3nnnn3C)cc(=O)oc2c1,0,0,0,62,0,0
O=[N+]([O-])c1ccc(-c2ccc(S(=O)(=O)NCCN3CCCC3)cc2)cc1,0,0,0,59,0,0
COc1ccc(C(=O)c2sc(Nc3ccccc3)c(C(=O)Nc3ccc(OC)c(OC)c3)c2N)cc1,0,0,0,0,0,0
COc1cc(/C=C2\CC/C(=C\c3cc(OC)c(O)c(OC)c3)C2=O)cc(OC)c1O,0,0,0,89.9,0,0
O=C(Nc1ccccc1)Nc1ccc2snnc2c1,0,0,0,86,0,0
CC(Sc1nnc(C2CC2)n1C1CC1)C(=O)Nc1cccc(S(=O)(=O)N(C)C)c1 (stereo unspecified),0,0,0,0,0,0
CCc1ccc(NC(=O)C/C(C)=N/NC(=O)COc2ccccc2C)cc1,0,0,0,0,0,0
SMILES,CHO parental Ca,M1 ag parental,CHO-K1 Ca antag,OX1R antag-1,CHO-K1 Ca PAM,OX1R antag-2
COc1ccccc1C(=O)Nc1ccc2c(c1)nc(CN1CCN(C(C)=O)CC1)n2C,0,0,24,0,0,0
O=C1C2C3C=CC(CC3)C2C(=O)N1c1cccc(Br)c1 (stereo unspecified),0,0,0,0,0,0
Cc1ccc(-c2nc(CN3CCCC(C(=O)N4CCOCC4)C3)c(C)o2)cc1 (stereo unspecified),0,0,0,0,0,0
C[C@@H](NC(=O)c1nc[nH]c1C(=O)NCc1ccc(CNC(=O)OC(C)(C)C)cc1)c1ccccc1,0,0,0,0,0,0
CCN(CC)S(=O)(=O)c1cccc(NC(=O)Nc2cccc(C(F)(F)F)c2)c1,59,0,0,39,0,0
O=c1oc2ccc(Br)cc2cc1-c1nc2ccccc2o1,0,0,0,0,0,0
CCc1nc2n(n1)C(O)c1cc([N+](=O)[O-])ccc1S2 (stereo unspecified),0,0,0,46,0,0
